Reference: ChEMBL document CHEMBL3739295, “Cadinane-Type Sesquiterpenoids from Heterotheca inuloides: Absolute Configuration and Anti-inflammatory Activity” (J Nat Prod, 2015)
Calls of active or inactive are those of the source. No cut-off for these calls is given here.

Columns and labels:
Mus musculus [1] = experiment: Anti-inflammatory activity in TPA-induced mouse ear edema model assessed as inhibition of ear edema at 1 umol/ear; assay type: functional
Outline: (§1)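 In vivo 12-O-tetradecanoylphorbol 13-acetate (TPA)-induced ear edema in mice. Animals were handled under Mexican Official Norm MON-062-Z00-1999.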

Mus musculus [2] = experiment: Anti-inflammatory activity in TPA-induced mouse ear edema model assessed as inhibition of ear edema; assay type: functional, organism-based; outline: as §1

IC50 (Mus musculus [2]) | Compound | inhibition (Mus musculus [1]) | inhibition (INH) (Mus musculus [1]) [%]
> 1 µmol | CC1=CC[C@H](C(C)C)c2cc(C(=O)O)ccc21 | – | 12.93
> 1 µmol | CC1=CC[C@H](C(C)C)[C@H]2C=C(C(=O)O)CC=C12 | inactive | –
> 1 µmol | CC1=C2CCC(C(=O)O)=C[C@@H]2[C@@H](C(C)C)CC1 | – | 21.51

The remaining lines, values behind:

Compound | IC50 (Mus musculus [2]) | inhibition (Mus musculus [1]) | inhibition (INH) (Mus musculus [1]) [%]
CC(C)[C@H]1CC[C@@](C)(O)c2ccc(C(=O)O)cc21 | > 1 µmol | Active | –
CC1=C[C@](O)(C(C)C)C(=O)c2cc(C)c(O)cc21 | > 1 µmol | Active | –
Cc1cc2c(C(C)C)ccc(C=O)c2cc1O | > 228 µg | – | 43.14
COc1c(C(C)C)cc(C)c2ccc(C)cc12 | > 1 µmol | – | 15.32
Cc1ccc2c(c1)C(=O)C(C(C)C)=C[C@@]2(C)O | > 1 µmol | Active | –
